# An excerpt weighted towards active compounds, which were near 0.8% of everything screened.
# AP complement: alternative complement pathway inhibitors, primary screen, biochemical, ELISA, human serum, orthogonally pooled compounds; LPS-coated ELISA, C3 deposition; tested in compound mixtures; inhibition, % at 5 µM; hit rate 0.08% among 62,000;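 active = inhibition above 30% in each of the two pooled mixtures holding the compound, so the lower value exceeds 30%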
#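 Assay system: human serum alternative complement pathway, C3 deposition on LPS-coated wells; Dosing: 5 µM per compound in ten-compound mixtures; Detection: Anti-C3 ELISA, OD 450 nm; Buffer or medium: Mg2+-EGTA GVB++ buffer containing human serum at 1:15 dilution; Timing: 1 h at 37 °C; Replication: two different pools per compound.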
# FXIIa mix inh: human factor XIIa inhibitors, primary screen, biochemical, pooled compound mixtures, fluorogenic substrate; Coagulation factor XII (Homo sapiens), P00748; purified FXIIa; inhibition, % at 5 µM; hit rate 0.2% among 62,000
# Htt clearance: clearance of mutant huntingtin inclusions, primary screen, imaging, HeLa Exon1htt(103Q)mCFP, confocal imaging | aggregate imaging; zero = plate's median compound well | inhibition, % at 1.5 µM | hit rate 0.42% among 47,000;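 active = inhibition of aggregate fluorescence above about 70%, also judged a hit by eye on the cell image, limit read from the data, passing the limit was not always enough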;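 also: cells exposed to compound for three days before fixation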
# C1s block: complement C1s protease inhibitors, primary screen, biochemical, 10-compound mixtures | Complement C1s subcomponent (Homo sapiens), P09871 | purified C1s, fluorogenic AMC substrate, pooled mixtures | hit rate 0.16% among 62,000 | mean inhibition % of two 10-compound mixtures (hits give high values), % at 5 µM (by protocol) | AID 538, 2006;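 active = inhibition above 20% in each of the two 10-compound mixture wells holding the compound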
# CatG inh: human cathepsin G inhibitors, primary screen, biochemical, pooled compound mixtures, AMC fluorescence; P08311; purified enzyme, AMC-tetrapeptide fluorescence; inhibition, % at 5 µM (by protocol); hit rate 0.2% among 62,000;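 active = inhibition above 20% in each of the two mixture wells holding the compound; inactive = inhibition of 20% or less in either well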
# Target sequence (P08311 21-244 limits assumed): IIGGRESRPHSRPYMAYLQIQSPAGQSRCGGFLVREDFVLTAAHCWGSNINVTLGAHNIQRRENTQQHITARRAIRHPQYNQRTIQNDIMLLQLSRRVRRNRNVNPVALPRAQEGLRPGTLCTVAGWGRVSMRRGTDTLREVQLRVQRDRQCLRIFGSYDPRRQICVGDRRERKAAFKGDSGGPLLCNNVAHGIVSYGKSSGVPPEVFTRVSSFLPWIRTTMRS
# FXIa mix inh: FXIa protease inhibitors in compound pools, primary screen, biochemical, 10-compound mixtures; Coagulation factor XI (Homo sapiens), P03951; purified FXIa, fluorogenic substrate, pooled mixtures; inhibition, % at 5 µM; hit rate 0.19% among 62,000;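 also: each value is inhibition by a whole ten-compound pool holding the compound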
# Numbers stand for hits; – = inactive; · = not tested or not shown. Rule as the data show it, unless noted: active = inhibition above about 20% (passing the limit was not always enough); inactive = the rest.
SMILES,AP complement,FXIIa mix inh,Htt clearance,C1s block,CatG inh,FXIa mix inh
Cn1c(C(=O)O)c(CC(=O)N2CCN(Cc3ccccc3)CC2)c2ccccc21,–,–,–,–,–,–
CCN1CCC(O)(c2ccccc2)C(C(=O)c2ccccc2)C1 (stereo unspecified),·,·,86.6,·,·,·
CCCCc1ccc2[nH]cc(CCN)c2c1,–,–,74.8,–,–,–
CCC1(CC)C(=O)NC(=NCCc2c[nH]c3ccccc23)NC1=O,–,–,–,–,–,–
CCOC(=O)c1c(NC(=O)C(c2ccccc2)c2ccccc2)sc2c1C1CCN2CC1,·,·,74.9,·,·,·
COc1ccccc1CC1C(=O)C2CCN1CC2 (stereo unspecified),·,·,–,·,·,·
COc1ccccc1CN1CCCCC1c1cccnc1 (stereo unspecified),–,–,–,58.9,–,–
CCOc1ccc(-n2c(O)c(C=NCCCn3ccnc3)c(=O)[nH]c2=O)cc1,·,·,–,·,·,·
